Results collected from several papers.
Each line is one published result; the experiments were not run side by side.
LATS2: Serine/threonine-protein kinase LATS2 (LATS2, Homo sapiens, UniProt Q9NRM7)
AKR1B1: Aldo-keto reductase family 1 member B1 (AKR1B1, Homo sapiens, UniProt P15121)

Compound | target | effect on | mode | method | IC50 [nM]
COc1c(Cl)cccc1Nc1c(-c2ccncc2OC[C@@H]2COCCO2)[nH]c2c1C(=O)NCC2 | Tyrosine-protein kinase Lck (LCK, Homo sapiens, UniProt P06239) | enzyme activity | inhibitor | TR-FRET | 1120
O=C(NC1CCC2(CCCC2)CC1)c1ccc(-c2ccccc2)cc1 | Transient receptor potential cation channel subfamily M member 8 (TRPM8, Homo sapiens, UniProt Q7Z2W7) | ion current | – | patch clamp | 106
Cc1cc(-c2ccnc3[nH]cc(F)c23)cc(F)c1[C@@]1(O)[C@H](C)CN(C2CCS(=O)(=O)CC2)C[C@@H]1C | LATS2 | target engagement in cells | – | BRET | 36
CC(C)C[C@H](NP(=O)(O)O[C@@H]1O[C@@H](C)[C@H](O)[C@@H](O)[C@H]1O)C(=O)N[C@@H](Cc1c[nH]c2ccccc12)C(=O)O | Neprilysin (MME, Homo sapiens, UniProt P08473) | enzyme activity | inhibitor | – | 575
CC1CNCCC1(O)c1ccc(-c2ccnc3[nH]cc(F)c23)cc1 (stereo not drawn) | LATS2 | enzyme activity | inhibitor | radiometric | 5.6
COc1cc(/C=N/NC(=S)NN=Cc2ccncc2)ccc1Oc1ccnc2cc(Cl)ccc12 | AKR1B1 | enzyme activity | inhibitor | absorbance | 9920
O=C(O[C@@H]1[C@@H](O)[C@H](Oc2cc(O)c3c(c2)O[C@H](c2ccccc2)CC3=O)O[C@@H]2COC(=O)c3cc(O)c(O)c(O)c3-c3c(cc(O)c(O)c3O)C(=O)O[C@@H]12)c1cc(O)c(O)c(O)c1 | Thioredoxin domain-containing protein 5 (TXNDC5, Homo sapiens, UniProt Q8NBS9) | enzyme activity | inhibitor | fluorescence | 3900
COc1cc(/C=N/NC(=S)NN=Cc2ccc([N+](=O)[O-])o2)ccc1Oc1ccnc2cc(Cl)ccc12 | AKR1B1 | enzyme activity | inhibitor | absorbance | 7850
Cc1cc(-c2ccnc3[nH]cc(F)c23)cc(F)c1[C@@]1(O)[C@H](C)CN(C(=O)CN)C[C@@H]1C | LATS2 | enzyme activity | inhibitor | radiometric | 2.6
Nc1cnccc1Nc1ccc(Cl)c(Cl)c1 | Endonuclease 8-like 1 (NEIL1, Homo sapiens, UniProt Q96FI4) | enzyme activity | inhibitor | – | > 100000
C=CC(=O)N1CCN(c2nc(=O)n(-c3c(C)ccnc3C(C)C)c3nc(-c4c(O)cccc4F)c(F)cc23)[C@@H](C)C1 | GTPase HRas (HRAS, Homo sapiens, UniProt P01112, C181S/C184S/C186S/G12C) | enzyme activity | inhibitor | – | 87.1
O=C(Nc1c[nH]nc1-c1nc2cc(CN3CCOCC3)ccc2[nH]1)NC1CC1 | LATS2 | enzyme activity | inhibitor | radiometric | 114
COc1cc(/C=N/NC(=S)N/N=C/c2ccc(C=O)cc2)ccc1Oc1ccnc2cc(Cl)ccc12 | AKR1B1 | enzyme activity | inhibitor | absorbance | 12900
OC1(c2ccc(-c3ccnc4[nH]cc(F)c34)cc2)CCNC1 (stereo not drawn) | LATS2 | enzyme activity | inhibitor | radiometric | 8.4
COc1cc(/C=N/NC(=S)N/N=C/c2ccc(N(C)C)cc2)ccc1Oc1ccnc2cc(Cl)ccc12 | AKR1B1 | enzyme activity | inhibitor | absorbance | 10400
